Data set [1] deals with T1, C-C chemokine receptor type 1 (Homo sapiens) (UniProt P32246).
T1 sequence (whole entry): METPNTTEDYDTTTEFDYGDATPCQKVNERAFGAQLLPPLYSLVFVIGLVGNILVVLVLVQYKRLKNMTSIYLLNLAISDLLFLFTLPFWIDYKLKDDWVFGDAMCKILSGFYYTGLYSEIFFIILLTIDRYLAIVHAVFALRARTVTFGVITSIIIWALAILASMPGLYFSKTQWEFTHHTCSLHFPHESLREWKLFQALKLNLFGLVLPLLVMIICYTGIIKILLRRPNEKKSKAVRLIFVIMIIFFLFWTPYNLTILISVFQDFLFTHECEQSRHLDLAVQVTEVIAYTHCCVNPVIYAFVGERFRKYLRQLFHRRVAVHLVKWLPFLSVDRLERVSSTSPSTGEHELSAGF
Description: Antagonist activity at CCR1 in human THP1 cells assessed as inhibition of CCL3-induced chemotaxis at 1000 nM after 2 hrs by microtiter format trans-well migration assay. The format is functional, cell-based. Conditions: THP-1. In short, it runs like this:
(§1)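 Microtiter trans-well migration assay in Gey's balanced salt solution with 1 mg/mL endotoxin-free BSA, no fetal calf serum. Migration ran 2 h at 37 °C. Compounds dissolved in DMSO and added to both top and bottom compartments, final DMSO 1%.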

The test system of data set [2] is Mus musculus. Kind of data set: Antiinflammatory activity in mouse assessed as inhibition of LPS-induced TNFalpha upregulation at 830 pg, sc measured 2 hrs after LPS challenge. It is filed as functional. In short, it runs like this: (§2)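 Murine sublethal LPS endotoxemia screen. LPS is injected intraperitoneally and serum TNF-α is measured 2 h later as the end point. Compound is given subcutaneously or orally in a vehicle of 0.6% DMSO plus 1% carboxymethylcellulose (final concentrations) in sterile water. Values are % relative to control.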

The subject of data set [3] is THP-1. Kind of data set: Endogenous chemoattractant activity at human THP1 cells assessed as cell migration at 0.1 nM after 2 hrs by microtiter format trans-well migration assay. It is filed as functional.
Data set [4] deals with T2, C5a anaphylatoxin chemotactic receptor 1 (Homo sapiens) (UniProt P21730).
T2 sequence (whole entry): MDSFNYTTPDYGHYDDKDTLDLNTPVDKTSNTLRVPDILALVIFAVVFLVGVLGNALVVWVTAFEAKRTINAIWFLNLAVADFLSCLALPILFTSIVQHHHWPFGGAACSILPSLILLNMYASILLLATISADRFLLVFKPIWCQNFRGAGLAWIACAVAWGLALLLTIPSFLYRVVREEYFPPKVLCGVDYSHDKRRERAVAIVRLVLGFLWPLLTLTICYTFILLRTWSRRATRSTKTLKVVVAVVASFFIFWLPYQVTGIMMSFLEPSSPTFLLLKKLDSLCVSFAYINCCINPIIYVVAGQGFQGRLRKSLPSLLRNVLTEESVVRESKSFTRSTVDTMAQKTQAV
Kind of data set: Antagonist activity at C5a receptor in human PMNC assessed as inhibition of C5a-induced chemotaxis at 0.1 nM after 2 hrs by microtiter format trans-well migration assay. The format is functional. In short, it runs like this:
as §1

The target of data set [5] is C-C chemokine receptor type 5 (Homo sapiens) (UniProt P51681). Kind of data set: Antagonist activity at CCR5 in human THP1 cells assessed as inhibition of CCL5-induced chemotaxis after 2 hrs by microtiter format trans-well migration assay. The format is functional, cell-based. Conditions: THP-1. The procedure, abridged: as §1
The subject of data set [6] is Mus musculus. Description: Antiinflammatory activity in mouse assessed as inhibition of LPS-induced TNFalpha upregulation at 0.00075 mg, sc measured 2 hrs after LPS challenge. It is filed as functional. The procedure, abridged:
(§3)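 Murine sublethal endotoxemia: LPS given intraperitoneally, serum TNF-α measured 2 h after LPS injection. Compound vehicle 0.6% DMSO plus 1% carboxymethylcellulose (final concentrations) in sterile water.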

Data set [7] addresses T2, C5a anaphylatoxin chemotactic receptor 1 (Homo sapiens). Description: Antagonist activity at C5a receptor in human PMNC assessed as inhibition of C5a-induced chemotaxis after 2 hrs by microtiter format trans-well migration assay. It is filed as functional. The procedure, abridged: as §1
In data set [8] the target is C-C chemokine receptor type 5 (Homo sapiens) (UniProt P51681). Description: Antagonist activity at CCR5 in human THP1 cells assessed as inhibition of CCL5-induced chemotaxis at 0.01 nM after 2 hrs by microtiter format trans-well migration assay. The format is functional, cell-based. As to conditions: THP-1. The procedure, abridged:
as §1

Data set [9] shares this target. Kind of data set: Antagonist activity at CCR5 in human THP1 cells assessed as inhibition of CCL5-induced chemotaxis at 1 nM after 2 hrs by microtiter format trans-well migration assay. It is filed as functional, cell-based. As to conditions: THP-1. In short, it runs like this: as §1
Data set [10] has as its system Mus musculus. Description: Antiinflammatory activity in sc dosed mouse assessed as inhibition of LPS-induced TNFalpha upregulation measured 2 hrs after LPS challenge. The format is functional.
The nature of data set [11]: AUC (0 to t) in Sprague-Dawley rat at 1 mg/kg, iv administered as single dose. It is filed as ADME, organism-based, Plasma. Also on record: dose 1 mg/kg, route intravenous. As to conditions: Sprague-Dawley, plasma. In short, it runs like this:
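Male Sprague-Dawley rats, three per compound per route, single dose. IV vehicle 5% DMSO in 0.9% saline; oral gavage vehicle 1% carboxymethylcellulose in 0.9% saline; fed ad libitum. Plasma taken 5–480 min post-dose, extracted with 0.1% formic acid in acetonitrile, quantified by LC/MS/MS (positive mode). AUC(0–t) by linear/log trapezoidal rule; IV curve back-extrapolated assuming initial volume 0.26 L/kg.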

Data set [12] can be described thus: Clearance in Sprague-Dawley rat at 1 mg/kg, iv administered as single dose. The format is ADME, organism-based. Also on record: dose 1 mg/kg, route intravenous. As to conditions: in vivo. The procedure, abridged: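 Male Sprague-Dawley rats, three per compound, receive a single intravenous dose in 5% DMSO in 0.9% saline. Food and water are given ad libitum. Plasma is taken at 5, 15, 30, 60, 120, 180, 240 and 480 min. Drug is measured by LC/MS/MS after extraction with 0.1% formic acid in acetonitrile. The curve is back-extrapolated to time zero assuming an initial volume of 0.26 L/kg.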

Data set [13] concerns Mus musculus. Description: Antiinflammatory activity in mouse assessed as inhibition of LPS-induced TNFalpha upregulation at 0.25 mg, sc measured 2 hrs after LPS challenge. The format is functional. The procedure, abridged:
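Murine sublethal endotoxemia: LPS given intraperitoneally, with serum TNF-α measured 2 h after the LPS injection as the end point. Compound was given subcutaneously or orally. Vehicle was 0.6% DMSO and 1% carboxymethylcellulose (final concentrations) in sterile water. Effect is reported as % relative to control.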

Data set [14] concerns the target T1, C-C chemokine receptor type 1 (Homo sapiens). Kind of data set: Antagonist activity at CCR1 in human THP1 cells assessed as inhibition of CCL3-induced chemotaxis at 10 nM after 2 hrs by microtiter format trans-well migration assay. The format is functional, cell-based. Conditions: THP-1. The procedure, abridged: as §1
The subject of data set [15] is Mus musculus. Kind of data set: Antiinflammatory activity in mouse assessed as inhibition of LPS-induced TNFalpha upregulation at 0.000225 mg, sc measured 2 hrs after LPS challenge. The format is functional. The procedure, abridged:
as §3

Data set [16] has as its system Mus musculus. Description: Antiinflammatory activity in sc dosed mouse assessed as inhibition of LPS-induced TNFalpha upregulation measured 2 hrs after LPS challenge relative to control. It is filed as functional. The procedure, abridged:
as §2

For data set [17], the system named is THP-1. Description: Toxicity in human THP1 cells assessed as change in cell size at 10 nM by forward scatter flow cytometry relative to control. It is filed as cell-based. Conditions: thp-1, 0.01 µM.
The target in data set [18] is C-X-C chemokine receptor type 4 (Homo sapiens) (UniProt P61073). Kind of data set: Antagonist activity at CXCR4 in human THP1 cells assessed as inhibition of CXCL12-induced chemotaxis at 0.1 nM after 2 hrs by microtiter format trans-well migration assay. It is filed as functional, cell-based. As to conditions: THP-1. The procedure, abridged:
as §1

Data set [19] relates to Mus musculus. Kind of data set: Antiinflammatory activity in po dosed mouse assessed as inhibition of LPS-induced TNFalpha upregulation measured 2 hrs after LPS challenge relative to control. The format is functional. In short, it runs like this: as §2
Data set [20] has as its target T1, C-C chemokine receptor type 1 (Homo sapiens). Kind of data set: Antagonist activity at CCR1 in human THP1 cells assessed as inhibition of CCL3-induced chemotaxis at 100 nM after 2 hrs by microtiter format trans-well migration assay. The format is functional, cell-based. Conditions: THP-1. In short, it runs like this:
as §1

Structures are written as SMILES.

C-C chemokine receptor type 5 (Homo sapiens), sequence (P51681 whole entry, looked up): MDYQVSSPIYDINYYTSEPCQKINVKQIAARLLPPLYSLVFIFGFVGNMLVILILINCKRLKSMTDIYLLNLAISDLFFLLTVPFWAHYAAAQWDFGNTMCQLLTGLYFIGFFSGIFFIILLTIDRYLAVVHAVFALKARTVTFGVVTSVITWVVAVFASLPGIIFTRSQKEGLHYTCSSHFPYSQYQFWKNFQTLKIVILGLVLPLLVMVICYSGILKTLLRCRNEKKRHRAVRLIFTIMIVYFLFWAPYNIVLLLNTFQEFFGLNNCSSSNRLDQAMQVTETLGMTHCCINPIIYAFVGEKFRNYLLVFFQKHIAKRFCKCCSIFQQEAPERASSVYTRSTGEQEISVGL
C-X-C chemokine receptor type 4 (Homo sapiens), sequence (P61073 whole entry): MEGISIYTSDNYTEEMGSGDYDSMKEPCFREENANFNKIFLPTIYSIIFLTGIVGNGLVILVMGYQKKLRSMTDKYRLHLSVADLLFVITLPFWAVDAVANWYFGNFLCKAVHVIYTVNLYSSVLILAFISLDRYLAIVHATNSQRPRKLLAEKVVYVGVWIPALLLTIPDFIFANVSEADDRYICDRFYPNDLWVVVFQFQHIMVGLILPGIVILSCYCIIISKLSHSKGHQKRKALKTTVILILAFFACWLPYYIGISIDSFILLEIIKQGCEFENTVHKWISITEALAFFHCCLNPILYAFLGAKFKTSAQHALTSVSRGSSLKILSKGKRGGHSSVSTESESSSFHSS

Turning to `CCCCCCCCCCC(C)(C)C(=O)N[C@H]1CCCCNC1=O`, the inhibition in [1] was determined as 99.5%; in [4], 26.5%; in [8], 8.5%; in [9], 56%; in data set [14], 98%; in data set [18] it was 13%. The inhibition in [20] is 95%. The “inhibition (INH)” value in [2] was 18%; in data set [6], 57%; in [13], 79%; in [15], 68%; in [16], 70%; in data set [19], 70%. Moreover, the Activity in data set [3] turned out to be 2556%. Besides, the ED50 in [5] was 0.9 nM; in data set [7], greater than 1000 nM; in [10], 0.15 µg/kg. Further, the AUC(0-t) in data set [11] is 395 ng·h/mL. The molecule further had a clearance in [12] of 40 mL/min/kg. In [17], the “fold change (FC)” value is 1.04.

For the origin of these results see ChEMBL document CHEMBL1136923, “Highly potent, orally available anti-inflammatory broad-spectrum chemokine inhibitors” (J Med Chem, 2009).
